ChEMBL document CHEMBL1949639, “New losartan-hydrocaffeic acid hybrids as antihypertensive-antioxidant dual drugs: Ester, amide and amine linkers” (2012)

Experiments:
[1] = Antioxidant activity assessed as trolox equivalent of ABTS radical scavenging activity relative to control; assay type: functional
In short: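 Metmyoglobin/H2O2 oxidation of ABTS to its radical, read as absorbance at 600 nm in 96-well format. Samples taken from K2CO3-solubilised stocks diluted in PBS. Activity expressed as TEAC: the concentration (mM) giving the same percentage change in ABTS radical absorbance as 1 mM Trolox.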

[2] = Antihypertensive activity against angiotensin-2-induced cell contraction in Wistar rat VSMC assessed as changes in planar cell surface area after 30 mins by planimetric technique; assay type: functional
In short: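 VSMC from thoracic aortas of Wistar rats, collagenase-digested, grown in DMEM/Ham's F-12 with 10% foetal calf serum at 37 °C, 5% CO2, used at passages 3–5. Cells in Tris-glucose buffer pH 7.45 with angiotensin II plus compound, […], for 30 min. Photographed at 0 and 30 min, planar surface area by planimetry. 4–8 cells per experiment, mean of 5 experiments gives percent inhibition of contraction.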

[3] = tested on: Rattus norvegicus; experiment: Antihypertensive activity in Wistar rat assessed as decrease of L-NAME-induced systolic arterial pressure at 20 mg/kg, po administered with drinking water qd for 3 days by sphygmomanometer; assay type: functional, Artery; settings: dose 30 mg/kg, in the assay text read “30 mg/kg” for “20 mg/kg”
In short: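 Two-month-old male Wistar rats received L-NAME in drinking water (20 mg/kg/day). After one week, losartan (20 mg/kg/day) or hybrids (30 mg/kg/day) were given daily in drinking water for three days. At least six animals per group. Arterial pressure measured in conscious rats by tail-cuff sphygmomanometer.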

## CCCCc1nc(Cl)c(C(=O)O)n1Cc1ccc(-c2ccccc2-c2nn[nH]n2)cc1
[1]
  Ratio: 0.03

## CCCCc1nc(Cl)c(CNCCCc2ccc(O)c(O)c2)n1Cc1ccc(-c2ccccc2-c2nn[nH]n2)cc1
[2]
  inhibition (INH): 92%
[1]
  Ratio: 0.13

## COc1cc(C(=O)O)cc(OC)c1O
[1]
  Ratio: 1.07

## CC(C)(C)c1cc(CC(=O)O)cc(C(C)(C)C)c1O
[1]
  Ratio: 1.06

## CCCCc1nc(Cl)c(CO)n1Cc1ccc(-c2ccccc2-c2nnn[nH]2)cc1 [LOSARTAN]
[2]
  inhibition (INH): 93%
[3]
  Activity: 13 mmHg
[1]
  Ratio: 0.03

## CC[C@H](C)[C@H](NC(=O)[C@H](Cc1ccc(O)cc1)NC(=O)[C@@H](NC(=O)[C@H](CCCNC(=N)N)NC(=O)[C@@H](N)CC(=O)O)C(C)C)C(=O)N[C@@H](Cc1cnc[nH]1)C(=O)N1CCC[C@H]1C(=O)N[C@@H](Cc1ccccc1)C(=O)O [ANGIOTENSIN II]
[2]
  inhibition (INH): 82%

## CCCCc1nc(Cl)c(C(=O)NCCCc2ccc(O)c(O)c2)n1Cc1ccc(-c2ccccc2-c2nn[nH]n2)cc1
[2]
  inhibition (INH): 93%
[3]
  Activity: 1 mmHg
[1]
  Ratio: 0.17

## CCCCc1nc(Cl)c(COC(=O)CCc2ccc(O)c(O)c2)n1Cc1ccc(-c2ccccc2-c2nnn[nH]2)cc1
[2]
  inhibition (INH): 94%
[3]
  Activity: 29 mmHg
[1]
  Ratio: 0.31

## O=C(O)CCc1ccc(O)c(O)c1 [DIHYDROCAFFEIC ACID]
[2]
  inhibition (INH): 85%
[1]
  Ratio: 0.36

## CCCCc1nc(Cl)c(C(=O)OCCCc2ccc(O)c(O)c2)n1Cc1ccc(-c2ccccc2-c2nn[nH]n2)cc1
[2]
  inhibition (INH): 88%
[3]
  Activity: 9 mmHg
[1]
  Ratio: 0.1

## CCCCc1nc(C(=O)OCCCc2ccc(O)c(O)c2)c(Cl)n1Cc1ccc(-c2ccccc2-c2nn[nH]n2)cc1
[2]
  inhibition (INH): 95%
[3]
  Activity: 14 mmHg
[1]
  Ratio: 0.24

## O=C(O)c1ccc(O)c(O)c1
[1]
  Ratio: 0.153

## CCCCc1nc(Cl)c(CNC(=O)CCc2ccc(O)c(O)c2)n1Cc1ccc(-c2ccccc2-c2nn[nH]n2)cc1
[2]
  inhibition (INH): 90%
[3]
  Activity: 13 mmHg
[1]
  Ratio: 0.27

## O=C(O)/C=C/c1ccc(O)c(O)c1
[1]
  Ratio: 0.2

## CC(C)(C)c1cc(C(=O)O)cc(C(C)(C)C)c1O
[1]
  Ratio: 0.181

## COc1cc(C(=O)O)ccc1O
[1]
  Ratio: 0.202
